The list is not random: actives were taken first. Their share in the collection is about 3.1%.
KCNK9 block – blocks the human KCNK9 two-pore domain potassium channel | Q9NPC2 | HEK293 KCNK9, FluxOR thallium flux fluorescence; stronger effect = lower value | B-score at 10 µM | 310,000 compounds, 1.2% hits | AID 488922;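 active means ratio B-score over 3 SD below the library mean, with starting fluorescence within 5 SD of its mean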;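 further: negative B-score means less thallium flux so channel inhibition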
hERG rescue – compounds protecting human hERG from proarrhythmic drug block. activation (rescue from dofetilide block), less the hit threshold, % at 10 µM. Q12809. CHO-hERG, FluxOR thallium flux, dofetilide IC70 present. 310,000 compounds, 0.51% hits;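 active means activation above the mean of controls blocked by dofetilide plus 5 SD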;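 further: thallium influx through hERG after potassium depolarization seen as dye fluorescence rise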
KCNK3 inh – human KCNK3 channel inhibition, primary screen. AID 602410. O14649. 340,000 compounds, 0.84% hits. CHO-KCNK3 thallium flux, FluxOR fluorescence; stronger effect = lower value. B-score at 10 µM;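 active means B-score under library mean minus 4 SD, starting fluorescence ratio at most library mean plus 5 SD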;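 further: more negative B-score means stronger inhibition of thallium flux through KCNK3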
KCNQ1 act – potentiators or activators of human KCNQ1 potassium channel; AID 2648; 310,000 compounds, 0.35% hits; CHO-K1 KCNQ1, thallium flux FluxOR fluorescence; stronger effect = higher value; B-score at 10 µM;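 active means fluorescence ratio B-score, a plate-corrected score, at least three library SD, with initial intensity B-score within 5 SD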
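System: CHO-K1 cells stably expressing KCNQ1 / Medium: assay buffer for compound exposure, DMSO matched across wells / Reagent: thallium- and potassium-containing depolarizing buffer / Compound: one concentration, matched DMSO / Incubation: 20 min compound pretreatment at room temperature / Measured by: kinetic FluxOR fluorescence, 10 s baseline plus 110 s post-stimulus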
KCNQ1 block – human KCNQ1 channel inhibition. P51787. CHO-K1 KCNQ1, FluxOR thallium flux fluorescence; stronger effect = higher value. B-score at 10 µM. 310,000 compounds, 1.3% hits. AID 2642;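 active means compounds whose thallium flux B-score, printed positive for inhibition, exceeds three library SD while starting fluorescence stays within three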;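 further: channel opened by potassium depolarization with thallium stimulus after 20 min compound exposure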
KCNK9 inh conf – confirmation of human KCNK9 potassium channel inhibitors. shares compounds with KCNK9 block. HEK293 KCNK9 cells, FluxOR thallium flux fluorescence. inhibition, % at 10 µM. 4,900 compounds, 43% hits. AID 492992;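 active means thallium signal inhibited by more than 5 SD of the compound-free buffer control wells, on both duplicate plates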;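 further: 0% = assay buffer control wells without compound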
Kir21 sel – tests whether KCNK9 modulators also affect mouse Kir2.1 | AID 492993 | Kir2.1 cells, FluxOR thallium flux fluorescence | inhibition, % at 10 µM | shares compounds with KCNK9 block | 4,900 compounds, 4% hits;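 active means thallium signal drop more than 5 SD beyond the mean of the no-compound control wells, seen in both duplicate plates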;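 further: signal is fluorescence rise after thallium addition divided by baseline fluorescence; plate controls were assay buffer only for no effect and full block by chlorpromazine control for full effect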
HEK293 Tl ctr – second check of KCNK9 modulator effects in non-induced HEK293 cells; shares compounds with KCNK9 block; FluxOR thallium flux; inhibition, % at 10 µM; 4,900 compounds, 40% hits; AID 492997;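 active means thallium signal drop beyond 5 SD of the untreated control mean, on both duplicate plates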;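 further: plate controls were buffer only IC0 wells for no effect and SID17386958 at its maximal inhibitory level for full effect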
An asterisk follows results filed as active; i = inactive; . = no result shown.

SMILES	KCNK9 block	hERG rescue	KCNK3 inh	KCNQ1 act	KCNQ1 block	KCNK9 inh conf	Kir21 sel	HEK293 Tl ctr
COc1ccc(/C=C(\C#N)c2nc3ccccc3[nH]2)cc1O	i	-2	i	i	i	.	.	.
COc1ccc(C(=O)CSc2ccc(-c3ccc(C)cc3)nn2)cc1	i	-4	i	i	i	i	i	i
C=CCc1cc(C)ccc1OCCOCCC(C(=O)OCC)C(=O)OCC	i	-13	i	i	i	i	i	i
CCn1c(=O)c2sccc2n(Cc2cccc(C)c2)c1=O	i	-12	i	i	i	.	.	.
CCOC(=O)c1ccccc1N/C=C/C(=O)c1ccccc1	-16*	-5	i	i	i	69%*	i	36%*
Cc1ccccc1/C=C/c1nc2ccccc2c(=O)n1CCc1ccccc1	-11*	-7	i	i	i	24%*	i	33%*
CCCN(CCC)C(=O)CC(c1ccccc1)c1cc(Br)ccc1O (centres undefined)	-13*	-12	i	i	i	36%*	i	40%*
COc1ccccc1-c1nnc(SC/C(O)=C(\C#N)c2nc3ccccc3[nH]2)n1C1CCCCC1	-12*	-4	i	i	i	72%*	i	i
COc1ccccc1OCc1nc(C#N)c(N2CC(C)CC(C)C2)o1 (centres undefined)	i	-6	i	i	i	i	i	i
O=C(c1ccccc1)c1ccc2cc(O)ccc2c1	i	-13	i	i	i	i	i	i
O=[N+]([O-])c1cc([N+](=O)[O-])c(Oc2ccccc2F)cc1NN1CCCCC1	i	-15	i	i	i	.	.	.
COc1ccc(N2C(=O)/C(=C\c3ccco3)N=C2SCC(=O)NC(C)(C)C)cc1Cl	-9.1*	-6	i	i	i	44%*	i	33%*
COCc1ccc(C(=O)NC2CCCN(Cc3ccccc3F)C2)o1 (centres undefined)	i	-5	i	i	i	.	.	.
Cc1ccc(S(=O)(=O)/C(C#N)=C/c2c(N3CCN(C)CC3)nc3ccccn3c2=O)cc1	i	-14	i	i	i	.	.	.
N#C/C(=C\c1c(N2CCOCC2)nc2ccccn2c1=O)S(=O)(=O)c1ccccc1	i	-6	i	i	i	.	.	.
COc1cccc(N2CCN(CC(=O)NC3=Nc4ccccc4N=C(C)C3c3ccccc3)CC2)c1 (centres undefined)	-14*	-8	i	i	i	54%*	i	28%*
Cc1oc(=O)c(NC(=O)c2cccc(Cl)c2)cc1C(=O)c1ccccc1	i	-11	i	i	i	i	i	i
COc1ccc(NC2CCCN(C(=O)c3cn(C)c4ccccc34)C2)cc1 (centres undefined)	i	-6	i	i	i	i	i	i
CN1CCN(C(=O)c2cnn3c(C(F)(F)F)cc(-c4cccs4)nc23)CC1	i	-5	i	i	i	.	.	.
C/C(=N\Nc1cc(C(F)(F)F)ccc1Cl)c1ccccc1O	i	-12	i	i	i	i	i	i
O=C(CN(C(=O)c1csnn1)c1ccc2c(c1)OCCO2)NCc1ccccc1	i	-2	i	i	i	.	.	.
O=C(Nc1ccc2c(c1)OCO2)c1ccc(Cl)cc1Cl	i	-4	i	i	i	.	.	.
O=C(NCc1ccccc1)C1=C[C@H](C2CCCCC2)C[C@H](OCCCCO)O1	i	-7	i	i	i	i	i	i
CC[n+]1c(/C=C/Nc2ccccc2)sc2ccccc21	i	-14	i	i	i	.	.	.
O=S(=O)(Nc1nc2ccccc2nc1N1CCc2ccccc2C1)c1ccc(Br)cc1	.	.	i	.	.	.	.	.
SMILES	KCNK9 block	hERG rescue	KCNK3 inh	KCNQ1 act	KCNQ1 block	KCNK9 inh conf	Kir21 sel	HEK293 Tl ctr
O=C(N/N=C\c1ccccc1OCc1ccccc1)c1ccco1	i	-10	i	i	i	.	.	.
O=C(Nc1cn(-c2ccccc2)nc1-c1ccc(Cl)cc1)c1ccccc1	-9.2*	-14	i	i	i	50%*	i	42%*
Cc1ccccc1NS(=O)(=O)c1cc(C(=O)N2CCCC2)ccc1Cl	i	-7	i	i	i	.	.	.
Cc1cc(C)c(C)c(OCc2nc(-c3cccnc3)no2)c1	i	-15	i	i	i	.	.	.
CCc1nnc(NC(=O)CN2CCN(Cc3ccc(F)cc3)CC2)s1	i	-7	i	i	i	.	.	.
CCN1C(=O)[C@H]2[C@H]3CN=C(SC)N3[C@@](C)(C(=O)OC)[C@H]2C1=O	.	.	i	.	.	.	.	.
CCCCOc1ccccc1C(=O)N(Cc1ccc(C)o1)C1CCS(=O)(=O)C1 (centres undefined)	i	-6	i	i	i	.	.	.
O=C(Nc1ccccc1)Nc1ccc(-n2ccc(C(F)(F)F)n2)cc1	-9*	-19	i	i	6*	48%*	i	i
O=C(COc1ccc(Br)cc1)Nc1ccncc1	i	-13	i	i	i	.	.	.
C=CCSc1nc2c(c(=N)n1CC=C)C1CCCC1S2 (centres undefined)	-18*	-8	i	i	i	i	i	36%*
N#CCC(=O)N/N=C/c1cc(Br)ccc1OCc1cccc2ccccc12	-10*	-5	i	i	i	47%*	i	26%*
CN(C)CC/C=C1\c2cc(Cl)ccc2Sc2cc(F)c(F)cc21	i	-19	i	i	i	i	34%*	i
N#Cc1cc2c(nc1SCc1ccccc1)CCCCC2	i	-8	i	i	i	.	.	.
Cc1ccc(C)n1N1C(=O)/C(=C\c2ccc(Cl)cc2)SC1=S	i	-13	i	i	i	i	i	i
Cc1ccc(NC(=O)/C(=C/c2cccc([N+](=O)[O-])c2)NC(=O)C2CCCCC2)c(C)c1	i	-9	i	i	i	.	.	.
CN(C)c1ccc(/C=N\NC(=S)SCN2C(=O)C3CCC(C)(C2=O)C3(C)C)cc1 (centres undefined)	.	.	i	.	.	.	.	.
CCOCN(C(=O)Cn1c(COC)nc2ccccc21)c1c(C)cccc1CC	i	-12	i	i	i	.	.	.
COc1ccc(CCC2(C)NC(=O)N(C(C)C(=O)N3c4ccccc4CC3C)C2=O)cc1 (centres undefined)	.	.	i	.	.	.	.	.
COc1ccc(C(=O)Nc2sc3c(c2C(=O)NCc2ccco2)CCCC3)cc1OC	-12*	-9	i	i	i	31%*	i	i

High-throughput results as filed in PubChem.
